MsrA act: activates bovine MsrA enzyme | purified bovine MsrA, absorbance read-out | activation, % at 10.6 µM | 0.3% of 360,000 active | AID 602163; in the data active = activation above about 7.5%;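 note: 0% = vehicle and 100% = reference activator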
proCasp7 act: activates human procaspase-7, counter-screen for procaspase-3 activators. P55210. 0.093% of 330,000 active. recombinant procaspase-7, Ac-DEVD-pNA absorbance 405 nm; D23A/D198A/D206A triple mutant, cannot self-cleave; scale: DMSO 0, 5 µM enzyme 100. activation, % at 8.5 µM;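 active = percent activation above the screen-wide mean plus 3 SD, cut at about 25% in these data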
Target sequence (P55210 whole entry D23A/D198A/D206A): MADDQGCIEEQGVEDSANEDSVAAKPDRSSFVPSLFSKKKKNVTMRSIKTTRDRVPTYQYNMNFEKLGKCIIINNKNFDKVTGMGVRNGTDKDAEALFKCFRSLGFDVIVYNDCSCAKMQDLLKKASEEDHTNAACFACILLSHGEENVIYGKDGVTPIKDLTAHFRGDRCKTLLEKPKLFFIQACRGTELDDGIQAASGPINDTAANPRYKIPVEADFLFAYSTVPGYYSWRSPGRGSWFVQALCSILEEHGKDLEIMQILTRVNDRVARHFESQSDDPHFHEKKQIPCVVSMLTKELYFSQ
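Assay system: Uncleavable procaspase-7 mutant enzyme | Input: 2 µM procaspase-7 mutant as dispensed | Timing: 1 h compound preincubation, 2 h substrate cleavage, 25 °C | Repeats: One well per compound | Control set: DMSO wells as 0%, DMSO with 5 µM added PC-7 as 100% | Technique: Epi-absorbance of released pNA at 405 nm, two timepoints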
TbMetRS inhib: Trypanosoma brucei MetRS inhibition; 0.4% of 360,000 active; inhibition, % at 11.9 µM; purified T. brucei MetRS, ATP depletion, Kinase-Glo luminescence; AID 624268;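 active = inhibition above a per-plate cutoff of the control wells' mean inhibition plus 3 SD, cut at about 5.5% in these data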;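 note: 0% = DMSO wells median and 100% = median of wells with control inhibitor compound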
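Material: parasite MetRS enzyme / Replication: singlicate, one well per compound / Signal: luminescence of leftover ATP / Schedule: 2 h aminoacylation at 25 °C after 15 min preincubation / Medium: HEPES-MgCl2-KCl buffer plus DTT, spermine, BSA, pyrophosphatase / Doses: 11.9 µM single point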
MsrA inh: inhibits bovine methionine sulfoxide reductase A; purified bovine MsrA, absorbance read-out; inhibition, % at 15.5 µM; 0.75% of 360,000 active;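 note: 0% = vehicle wells with enzyme and 100% = reference inhibitor wells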
proCasp3 act: procaspase-3 (human) activation; P42574; recombinant procaspase-3 D3A, Ac-DEVD-pNA absorbance 405 nm; activation, % at 8.5 µM; 0.11% of 330,000 active; AID 463141;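 active = activation above the mean of all tested compounds plus 3 SD, cut at about 21% in these data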;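 note: 0% = DMSO alone and 100% = DMSO wells spiked with extra 5 µM PC-3 D3A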
Target sequence (P42574 whole entry D9A/D28A/D175A): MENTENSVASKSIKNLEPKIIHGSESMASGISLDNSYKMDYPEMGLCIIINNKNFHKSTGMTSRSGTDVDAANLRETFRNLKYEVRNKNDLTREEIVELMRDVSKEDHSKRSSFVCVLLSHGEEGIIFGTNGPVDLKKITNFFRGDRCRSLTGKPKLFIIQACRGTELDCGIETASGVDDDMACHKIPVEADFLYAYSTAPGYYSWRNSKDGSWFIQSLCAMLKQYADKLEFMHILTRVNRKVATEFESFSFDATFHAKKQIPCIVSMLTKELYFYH
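System: Procaspase-3 D3A mutant. Medium: Zinc-free 300 mM NaCl, 50 mM HEPES, 0.01% Triton X-100. Schedule: 1 h preincubation plus 2 h reaction at 25 °C. Measured by: 405 nm absorbance of p-nitroaniline, reads at 0 and 120 min. Read-out: percent activation relative to control range.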
MsrA conf: bovine MsrA inhibition, confirmed; shares compounds with MsrA inh; purified bovine MsrA, absorbance read-out; inhibition, % at 15.5 µM; 41% of 2,300 active; AID 651822;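 note: coupled to thioredoxin reductase with NADPH and selenocystamine and DMSO as substrate; 0% = vehicle only and 100% = full effect of reference inhibitor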
Starred values were filed as active, the others as inactive; x = no result shown. Most compounds without a hit are left out; they make up all but 1.5% or so of the library. Cut-off read from the data, not from the text of the source, unless noted: active = inhibition above about 4.5%; inactive = the rest.

SMILES	MsrA act	proCasp7 act	TbMetRS inhib	MsrA inh	proCasp3 act	MsrA conf
COc1cccc(CNC(=O)[C@H]2CCCN2C(=O)[C@H]2CCCN2C(=O)OC(C)(C)C)c1	x	x	x	-0.2	x	x
NC(=O)c1ccsc1NC(=O)COC(=O)/C=C/c1ccccc1[N+](=O)[O-]	-1.5	-7.9	0.0	11.5*	-1.5	9.4*
COc1cccc(CNC(=O)[C@H]2CCCN2C(=O)[C@H]2CCCN2C(=O)c2cccc3ccccc23)c1	x	x	x	-0.2	x	x
Cc1ccc(C)c(NC(=O)/C(C#N)=C/c2ccc[nH]2)c1	-5.8	4.8	-0.3	9.3*	3.5	11.1*
O=C(Nc1ccccc1)C1=C[C@@H](C2CC2)C[C@@H](OCc2ccc(CO)cc2)O1	-3.0	-4.7	-0.4	-0.4	2.5	x
COc1ccc(/C=N/N(C)c2cc(=O)n(C)c(=O)[nH]2)cc1OC	-3.9	3.3	-0.8	10.6*	3.2	7.0*
COc1cccc(C(O)c2nccn2Cc2ccccc2)c1OC (centres undefined)	-1.7	x	-0.8	11.6*	x	4.0
COC(=O)C1=C(C)N(C)C(=NCc2ccccc2C(F)(F)F)NC1c1ccc(Cl)cc1 (centres undefined)	x	x	x	0.2	x	x
CCCCSc1nc2sc3c(c2c(=O)n1-c1ccccc1)CCN(C)C3	-3.7	-7.1	-1.2	5.4*	-0.7	1.8
O=[N+]([O-])c1ccc(Cl)c(CN2CCN(c3ncc(Cc4ccccc4)cn3)CC2)c1	x	x	-1.1	1.2	x	x
Cc1cc(N2CCCC2)c(C)cc1C=O	-1.6	2.6	-0.5	5.1*	2.6	2.0
Cc1ccccc1C(=O)N1CCN(C(=O)C(=O)c2cccc(C(F)(F)F)c2)CC1	x	x	x	-0.6	x	x
COc1cccc(Oc2nnnn2-c2ccccc2)c1	-3.1	13.1	0.3	4.7*	-0.2	1.2
O=C(N/N=C/C=C/c1ccccc1)c1cc(C2CC2)[nH]n1	-6.2	5.0	-0.6	3.7	-2.9	x
O=C(CCC(=O)OCc1ccc(C(=O)Oc2ccc(Cl)cc2)cc1)Nc1ccccc1	-11.8	2.7	-1.1	-0.5	-3.9	x
O=C(NCc1ccccc1)C(c1ccco1)N1CCN(CCN2CCOCC2)CC1 (centres undefined)	x	x	x	1.0	x	x
COc1ccc(/C=N/Nc2cn[nH]c(=O)c2Cl)cc1	-7.6	-0.3	-0.3	5.4*	-5.6	5.9*
N#CC(/C(=N/S(=O)(=O)c1cccs1)c1ccccc1)c1nc2ccccc2[nH]1 (centres undefined)	-2.6	6.4	-0.1	5.0*	-4.0	5.8*
CN(C)c1ccc(C=c2c3cc([N+](=O)[O-])ccc3n3c2cc(-c2ccccc2)[n+]3C)cc1	-4.2	x	-0.6	4.3	x	x
CCOc1ccc(/C=C/C2=NNC(=O)CC2)cc1	-5.4	-2.1	-0.9	6.7*	0.9	3.2
CC1(C)S/C(=N/N=C/c2cccs2)NC1=O	1.1	-1.8	-1.4	4.7*	1.8	3.9
O=C(NCC1CCN(C(=O)C(=O)c2cc3ccccc3o2)CC1)c1ccc2c(c1)OCCCO2	x	x	x	1.1	x	x
CS(=O)(=O)NNC(=O)c1cc2cc3ccccc3nc2s1	-2.0	4.8	-0.8	-0.2	4.1	x
CC(=O)c1cccc(NC(=O)Cn2cnc(S(=O)(=O)N3CCCCC3)c2)c1	-1.8	0.5	0.6	0.0	11.8	x
CCCCOc1ccc(C(=O)N/C(=C/C=C/c2ccccc2)C(=O)O)cc1	-2.0	-9.7	0.6	6.8*	-3.6	3.3
SMILES	MsrA act	proCasp7 act	TbMetRS inhib	MsrA inh	proCasp3 act	MsrA conf
CCN(CC)S(=O)(=O)c1ccc(N/N=C/c2ccccc2OCC(=O)O)c([N+](=O)[O-])c1	-10.0	-1.0	-1.2	5.6*	-4.9	2.4
Cc1ccc(/C=C2\SC(N3CCCCC3)=NC2=O)cc1	-4.4	-1.4	-0.3	5.0*	-2.9	4.8*
O=c1[nH]c(Nc2ccccn2)cc2ccccc12	-2.6	-3.3	0.3	0.6	1.3	x
CC1CN(C(=O)/C=C/c2ccc3c(c2)OCO3)CC(C)O1 (centres undefined)	-13.2	-0.7	-0.9	6.0*	8.1	1.1
O=C(NC1CCCCC1)OC[C@@H]1CSCCS(=O)(=O)N1	x	x	x	2.0	x	x
CCCCN(C)C(=O)c1cc2cc3cc(OC)ccc3nc2o1	-6.6	2.2	-0.6	3.0	4.5	x
C[C@H]1CN(C(=O)OC(C)(C)C)CCN1c1ccc(N2CC[C@H](O)C2)c(C#N)c1	x	x	x	-0.3	x	x
N#CC(Cc1cccs1)c1nc2ccccc2[nH]1 (centres undefined)	-2.0	x	0.0	-0.3	x	x
CCSc1nc(C(F)(F)F)cc(=O)n1-c1ccccc1	-2.7	2.3	-0.9	0.5	-1.3	x
CCOc1ccccc1NC(C)C(=O)NC(=O)NC1CCCCC1 (centres undefined)	-1.8	10.7	-0.1	-0.4	2.9	x
O=C1N=C(N2CCOCC2)S/C1=C/c1cccs1	-16.1	2.4	-1.1	5.4*	4.0	5.4*
CCOC(=O)CC1(O)CSc2nc(N)cc(=O)n21 (centres undefined)	x	x	x	0.1	x	x
COCCNC(=S)N/N=C(\C)c1cc2ccccc2o1	-2.0	-5.7	-0.4	8.2*	0.1	5.2*
CCCCCCN1CCN(C2CN(Cc3cn(Cc4ccc(C(F)(F)F)cc4)nn3)S(=O)(=O)C2)CC1 (centres undefined)	x	x	x	-0.1	x	x
CCNC(=O)N1CCN(c2ccc(N3CCN(C(=O)NCC)[C@H](C)C3)c(C)c2)[C@@H](C)C1	x	x	x	-0.4	x	x
O=C(NC(=S)Nc1ccccc1N1CCOCC1)c1ccco1	-2.0	-1.8	0.7	8.0*	4.3	4.4
CCCCOC(=O)C1CN(c2ccccc2)N=C1C(=O)OCC (centres undefined)	-0.2	-1.4	0.2	52.7*	-9.0	2.0
CC(=O)Nc1cccc(OCC(=O)Nc2ccccc2)c1	-6.3	7.4	-0.7	-0.3	-1.1	x
COc1cccc2cc(-c3cc(=O)oc4ccc(O)cc34)oc12	-0.3	-5.8	-0.1	16.9*	-1.8	13.3*
COC(=O)COc1ccc2oc(=O)cc(-c3cc4ccccc4o3)c2c1	-3.3	1.5	-0.3	14.9*	3.1	24.2*
NC(=O)c1ncn([C@@H]2O[C@H](C(=O)N3CCN(Cc4ccccn4)CC3)[C@@H](O)[C@H]2O)n1	x	x	x	-0.6	x	x
Cn1c(=O)c2c(nc(N/N=C/c3cccs3)n2C)n(C)c1=O	-2.8	-7.4	-0.2	4.9*	4.8	5.7*
CN/C=C1\C(=O)C(C)(C)Oc2ccc3ccc(=O)oc3c21	-6.4	-7.8	-1.3	5.4*	2.6	4.0
CN(C)c1ccc(NC2=C(Cl)C(=O)c3ccccc3C2=O)cc1	-1.1	-38.2	-0.5	8.2*	-23.4	2.5
COc1ccc(/C=C(/C#N)C(=O)Nc2ccc(C)cc2C)cc1C(=O)O	-3.1	3.6	-1.4	7.0*	4.8	6.1*
Nc1[nH]c(C(=O)c2ccccc2)c(-c2ccc(Cl)cc2)c1C(=O)c1c[nH]c2ccc(F)cc12	x	x	x	-0.5	x	x
OC[C@@H]1[C@@H](c2ccccc2)C(c2cccc(Cl)c2)=NN1c1ccccc1	-0.2	7.8	-0.9	0.6	18.2	x
O=C(O)c1ccc(/C=C/c2ccc3cccc(O)c3n2)cc1	-5.0	x	-0.2	5.6*	x	5.3*

Compound activity deposited in PubChem by The Scripps Research Institute Molecular Screening Center.
